Assay results published in ChEMBL document CHEMBL1123811, “gem-Diphosphonate and gem-phosphonate-phosphate compounds with specific high density lipoprotein inducing activity” (1987).

Experiments:
Format in all cases: functional
Rattus norvegicus [1] = organism: Rattus norvegicus; experiment: Activity to induce the elevation of phospholipids in plasma lipids of male Wistar rats; parameters: concentration or dose not given beside the values
Method in brief: (§1)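 Wistar rats on normal diet; groups were vehicle control, an internal-standard diphosphonate, and test compounds. Dosed daily for 4 days; diphosphonates were dissolved in water or suspended in 1% (carboxymethyl)cellulose, 4 mL/kg. On day 5, after overnight fast, rats were killed under ether. EDTA plasma was assayed enzymatically for HDL-C after heparin-CaCl2 precipitation of VLDL/LDL, phospholipids, triglycerides and α/β-cholesterol ratio. Results are given as % of control.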

Rattus norvegicus [2] = organism: Rattus norvegicus; experiment: Activity to induce the elevation of alpha/beta cholesterol ratio in plasma lipids of male Wistar rats; parameters: concentration or dose not given beside the values; method in brief: as §1
Rattus norvegicus [3] = organism: Rattus norvegicus; experiment: Activity to induce the elevation of triglycerides in plasma lipids of male Wistar rats; parameters: concentration or dose not given beside the values; method in brief: as §1
Rattus norvegicus [4] = organism: Rattus norvegicus; experiment: Activity to induce the elevation of HDL(High Density Lipoproteins)-Cholesterol in plasma lipids of male Wistar rats; parameters: concentration or dose not given beside the values; method in brief: as §1
Rattus norvegicus [5] = organism: Rattus norvegicus; experiment: Activity to induce the elevation of triglycerides of male Wistar rats; parameters: concentration or dose not given beside the values; method in brief: as §1
Rattus norvegicus [6] = organism: Rattus norvegicus; experiment: Activity to induce the elevation of alpha/beta cholesterol ratio of male Wistar rats; parameters: concentration or dose not given beside the values; method in brief: as §1
Rattus norvegicus [7] = organism: Rattus norvegicus; experiment: Activity to induce the elevation of phospholipids of male Wistar rats; parameters: concentration or dose not given beside the values; method in brief: as §1
Rattus norvegicus [8] = organism: Rattus norvegicus; experiment: Activity to induce the elevation of HDL(High Density Lipoproteins)-Cholesterol of male Wistar rats; parameters: concentration or dose not given beside the values; method in brief: as §1
Rattus norvegicus [9] = experiment: Activity to induce the elevation of HDL(High Density Lipoproteins)-Cholesterol in plasma lipids of male Wistar rats after po administration of 100 mg/kg/day
Method in brief: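 Wistar rats on a normal diet were dosed daily for 4 days at the dose and route given. On day 5, after an overnight fast, they were killed under ether and blood was taken by decapitation into EDTA. Plasma HDL cholesterol was measured after heparin-CaCl2 precipitation of VLDL/LDL and is expressed as % change versus a vehicle control group.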

Rattus norvegicus [10] = experiment: Activity to induce the elevation of phospholipids in plasma lipids of male Wistar rats after po administration of 100 mg/kg/day
Method in brief: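 Normal-diet Wistar rats were given the test agent once daily for 4 days and killed on day 5 after an overnight fast. Total plasma phospholipids (EDTA plasma) were measured chemically by the molybdate/vanadate reaction or enzymatically (phospholipid B test). Values are % of vehicle controls.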

Rattus norvegicus [11] = experiment: Activity to induce the elevation of triglycerides in plasma lipids of male Wistar rats after po administration of 100 mg/kg/day
Method in brief: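 Daily dosing of normal-diet Wistar rats ran for 4 days, with sacrifice on day 5 after an overnight fast. Plasma was collected by decapitation into EDTA. Total triglycerides were measured enzymatically and expressed as % change relative to the vehicle control group.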

Rattus norvegicus [12] = experiment: Activity to induce the elevation of alpha/beta cholesterol ratio in plasma lipids of male Wistar rats after po administration of 100 mg/kg/day
Method in brief: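 Rats (Wistar, normal diet) were treated daily for 4 days and fasted overnight, and EDTA plasma was taken on day 5. Total cholesterol was measured enzymatically, and β-lipoprotein cholesterol after heparin-CaCl2 precipitation. The α/β-cholesterol ratio is reported as % change from vehicle-treated controls.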

Row | Compound | Percent change in plasma triglycerides versus control (Rattus norvegicus [5]) [%] | Percent change in alpha/beta cholesterol ratio versus control (Rattus norvegicus [6]) [%] | Plasma phospholipids, % change versus control (Rattus norvegicus [7]) [%] | HDL-cholesterol change relative to control (%) (Rattus norvegicus [8]) | other results
1 | CCOP(=O)(OCC)C(Cl)(CCCc1ccccc1)P(=O)(OCC)OCC | – | – | – | – | Control (Rattus norvegicus [1]): 27%; Control (Rattus norvegicus [2]): -23%; Control (Rattus norvegicus [3]): -4%; Control (Rattus norvegicus [4]): -2%
2 | COP(=O)(OC)C(O)(c1ccc(Cl)cc1)P(=O)(OC)OC | 15 | 130 | 19 | 44 | –
3 | COP(=O)(OC)OC(c1ccc2ccccc2c1)P(=O)(OC)OC (stereo unspecified) | 28 | 134 | 27 | 47 | –
4 | COP(=O)(OC)OC(C(C)(C)c1ccccc1)P(=O)(OC)OC (stereo unspecified) | 36 | 25 | 15 | 33 | –
5 | COP(=O)(OC)OC(c1cccc(Br)c1)P(=O)(OC)OC (stereo unspecified) | 14 | 71 | 3 | 28 | –
6 | CCOP(=O)(OCC)OC(c1ccc(Cl)cc1)P(=O)(OCC)OCC (stereo unspecified) | 8 | -6 | 16 | 15 | –
7 | COP(=O)(OC)OC(C(C)(C)Cc1ccc(Cl)cc1)P(=O)(OC)OC (stereo unspecified) | -19 | -38 | -27 | -30 | –
8 | COP(=O)(OC)C(Cc1ccccc1)P(=O)(OC)OC | -3 | 22 | 25 | 32 | –
9 | CC(C)OP(=O)(OC(C)C)C(Cc1ccc(Cl)cc1)P(=O)(OC(C)C)OC(C)C | 19 | -1 | 13 | 12 | –
10 | COP(=O)(OC)C(CCCc1ccccc1)P(=O)(OC)OC | 42 | 49 | 33 | 52 | –
11 | COP(=O)(OC)OC(c1cc(C)ccc1C)P(=O)(OC)OC (stereo unspecified) | -3 | 15 | -16 | 10 | –
12 | CCCCCCCCCCCCCCOc1ccc(CC(P(=O)(OCC)OCC)P(=O)(OCC)OCC)cc1 | – | – | – | – | Control (Rattus norvegicus [1]): -4%; Control (Rattus norvegicus [2]): -28%; Control (Rattus norvegicus [3]): -27%; Control (Rattus norvegicus [4]): 27%
13 | CCCCCCCCCCCCCCCC(O)(P(=O)(OC)OC)P(=O)(OC)OC | – | – | – | – | Control (Rattus norvegicus [1]): 4%; Control (Rattus norvegicus [2]): -38%; Control (Rattus norvegicus [3]): 14%; Control (Rattus norvegicus [4]): -3%
14 | CCOP(=O)(OCC)C(CCc1ccccc1)P(=O)(OCC)OCC | 11 | 74 | 16 | 41 | –
15 | O=P(O)(O)C(CCCOc1ccccc1)P(=O)(O)O | -7 | -57 | -6 | -18 | –
16 | COP(=O)(OC)C(Cl)(CCCOc1ccccc1)P(=O)(OC)OC | – | – | – | – | Control (Rattus norvegicus [1]): 15%; Control (Rattus norvegicus [2]): -42%; Control (Rattus norvegicus [3]): -3%; Control (Rattus norvegicus [4]): 57%
17 | COP(=O)(OC)OC(CC(C)(C)C)P(=O)(OC)OC (stereo unspecified) | -9 | 44 | 18 | 47 | –
18 | COP(=O)(O)C(CCCc1ccccc1)P(=O)(O)OC (stereo unspecified) | 9 | -23 | 11 | -9 | –
19 | COP(=O)(OC)C(O)(c1ccc(F)cc1)P(=O)(OC)OC | 27 | 64 | 3 | 23 | –
20 | O=P(O)(O)C(Cc1ccccc1)P(=O)(O)O | -11 | -10 | 3 | -8 | –
21 | COP(=O)(O)C(Cc1ccc(Cl)cc1)P(=O)(O)OC (stereo unspecified) | -30 | -20 | 6 | 27 | –
22 | COP(=O)(OC)C(Cl)(Cc1ccc(Cl)cc1)P(=O)(OC)OC | – | – | – | – | Control (Rattus norvegicus [1]): 7%; Control (Rattus norvegicus [2]): 81%; Control (Rattus norvegicus [3]): 11%; Control (Rattus norvegicus [4]): 10%
23 | COP(=O)(OC)OC(c1ccc(C(F)(F)F)cc1)P(=O)(OC)OC (stereo unspecified) | 4 | 29 | 3 | 22 | –
24 | COP(=O)(OC)OC(c1ccc(F)cc1)P(=O)(OC)OC (stereo unspecified) | -9 | 81 | 2 | 40 | –
25 | COP(=O)(OC)C(Cl)(CCCc1ccccc1)P(=O)(OC)OC | – | – | – | – | Control (Rattus norvegicus [1]): 24%; Control (Rattus norvegicus [2]): -9%; Control (Rattus norvegicus [3]): -36%; Control (Rattus norvegicus [4]): 26%
26 | CCCCCCCCCCCCCCOc1ccc(CC(P(=O)(OC)OC)P(=O)(OC)OC)cc1 | – | – | – | – | Control (Rattus norvegicus [1]): 10%; Control (Rattus norvegicus [2]): 14%; Control (Rattus norvegicus [3]): 4%; Control (Rattus norvegicus [4]): 20%
27 | CCOP(=O)(OCC)C(Cc1ccccc1)P(=O)(OCC)OCC | -47 | 28 | 5 | 5 | –
28 | CCOC(=O)C(C)(C)Oc1ccc(Cl)cc1 [CLOFIBRATE] | – | – | – | – | Control (Rattus norvegicus [9]): -34%; Control (Rattus norvegicus [10]): -22%; Control (Rattus norvegicus [11]): 28%; Control (Rattus norvegicus [12]): -53%
29 | CC(C)OC(=O)C(C)(C)Oc1ccc(C(=O)c2ccc(Cl)cc2)cc1 [FENOFIBRATE] | – | – | – | – | Control (Rattus norvegicus [9]): -45%; Control (Rattus norvegicus [10]): -19%; Control (Rattus norvegicus [11]): 12%; Control (Rattus norvegicus [12]): -80%
